Reference: ChEMBL document CHEMBL3779860, “A Designed Tryptophan- and Lysine/Arginine-Rich Antimicrobial Peptide with Therapeutic Potential for Clinical Antibiotic-Resistant Candida albicans Vaginitis” (J Med Chem, 2016)
Calls of active or inactive are those of the source. The rule behind the calls is not given here.

What was measured:
Candida albicans [1] = assay: Antimicrobial activity against antibiotic resistant Candida albicans clinical isolate 08030809 assessed as clone count at 10 times MIC after 30 mins by colony counting assay (reference value: 156 +/- 16 CFU); format: functional
Candida albicans [2] = assay: Antimicrobial activity against antibiotic resistant Candida albicans clinical isolate 08030809 in mouse vaginitis model assessed as decrease in colony count in lavage liquid of vagina administered as intravaginal instillation measured on day 1, 6, 11, 16; format: functional, organism-based
Mus musculus [3] = assay: Antiinflammatory activity in antibiotic resistant Candida albicans clinical isolate 08030809 induced mouse vaginitis model assessed as reduction in IL-10 secretion in vaginal tissue at 50 ug administered as intravaginal instillation measured on day 10 by ELISA; format: functional, Vagina
Procedure, shortened: (§1)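 Same estradiol-primed mouse model, infected intravaginally with C. albicans 08030809 and treated by intravaginal instillation (20 µL/mouse). Vaginal canals excised on day 10 of treatment and homogenised in 0.9% NaCl. Supernatant taken after 2,000 g for 15 min. TNF-α, IL-6, IL-1β and IL-10 measured by ELISA. Mean ± SE of three independent experiments; unpaired t-test versus vehicle.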

Candida albicans [4] = assay: Antimicrobial activity against antibiotic resistant Candida albicans clinical isolate 08030401 after 16 hrs by broth dilution method; format: functional; conditions: isolate 08030401, 16 h
Procedure, shortened: (§2)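 Broth microdilution in Sabouraud liquid medium. Samples are stocks in 0.9% NaCl, 10 µL added to 90 µL broth plus 100 µL of 2 × 10^5 CFU/mL yeast suspension. Incubated 16 h at 28°C, growth read by A600. MIC is the lowest concentration completely inhibiting growth; mean of three independent experiments.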

Candida albicans [5] = assay: Antimicrobial activity against antibiotic resistant Candida albicans clinical isolate 08032815 compound treated in double distilled water measured after 36 hrs by disc diffusion method; format: functional; conditions: isolate 08032815, 36 h
Procedure, shortened: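 Salt-tolerance test: peptide at 2 mg/mL was prepared in sterile ddH2O, in 150 mM NaCl, or in PBS (150 mM NaCl, 2.7 mM KCl, 1.5 mM KH2PO4, 8 mM K2HPO4, pH 7.2). Anti-C. albicans activity was then assessed by inhibition zone on Sabouraud medium with 0.7% agar.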

[6] = Induction of hemolysis in human RBC at 320 ug/mL after 30 mins; format: cell-based, Erythrocyte; conditions: red blood cells, read-out: Activity
Procedure, shortened: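 Serial dilutions were incubated with human erythrocytes for 30 min at 37°C. Supernatant absorbance was read at 540 nm after centrifugation. Hemolysis is expressed as % of the 1% Triton X-100 lysis value, pooled from three independent experiments. The highest concentration tested was 320 µg/mL.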

Candida albicans [7] = assay: Antimicrobial activity against antibiotic resistant Candida albicans clinical isolate 08030809 assessed as clone count at 10 times MIC after 3 hrs by colony counting assay (reference value: 3687 +/- 543 CFU); format: functional
Candida albicans [8] = assay: Antimicrobial activity against antibiotic resistant Candida albicans clinical isolate 08030809 assessed as clone count at MIC after 1 hr by colony counting assay (reference value: 228 +/- 23 CFU); format: functional
Mus musculus [9] = assay: Antiinflammatory activity in antibiotic resistant Candida albicans clinical isolate 08030809 induced mouse vaginitis model assessed as reduction in TNF-alpha secretion in vaginal tissue at 20 ug administered as intravaginal instillation measured on day 10 by ELISA; format: functional, Vagina; procedure, shortened: as §1
Bacillus subtilis = assay: Antimicrobial activity against Bacillus subtilis assessed as inhibition of […] growth after 16 hrs by broth dilution method; format: functional
Procedure, shortened: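 Broth dilution in LB broth; 100 µL of 2 × 10^5 CFU/mL bacterial suspension plus 10 µL sample (stock series in 0.9% NaCl) in 90 µL broth, 37°C for 16 h. Growth read as A600; MIC is the lowest concentration completely inhibiting growth. Mean of three independent experiments run in duplicate.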

Candida albicans [10] = assay: Antimicrobial activity against antibiotic resistant Candida albicans clinical isolate 08030809 assessed as clone count at 10 times MIC after 1 hr by colony counting assay (reference value: 228 +/- 23 CFU); format: functional
Candida albicans [11] = assay: Antimicrobial activity against antibiotic resistant Candida albicans clinical isolate 08022821 after 16 hrs by broth dilution method; format: functional; conditions: isolate 08022821, 16 h; procedure, shortened: as §2
Candida albicans [12] = assay: Antimicrobial activity against antibiotic resistant Candida albicans clinical isolate 08030809 assessed as clone count at 10 times MIC after 1 min by colony counting assay (reference value: 62 +/- 7 CFU); format: functional
Mus musculus [13] = assay: Antiinflammatory activity in antibiotic resistant Candida albicans clinical isolate 08030809 induced mouse vaginitis model assessed as reduction in TNF-alpha secretion in vaginal tissue administered as intravaginal instillation measured on day 10 by ELISA; format: functional, organism-based; conditions: Vagina; procedure, shortened: as §1
Candida albicans [14] = assay: Antimicrobial activity against antibiotic resistant Candida albicans clinical isolate 08032815 after 16 hrs by broth dilution method; format: functional; conditions: isolate 08032815, 16 h
Procedure, shortened: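 Broth dilution MIC. Samples were serially diluted in 0.9% NaCl and mixed with Sabouraud broth and yeast suspension at 2 × 10^5 CFU/mL, then incubated 16 h at 28°C. Growth was read at 600 nm. MIC is the lowest concentration giving complete growth inhibition, reported as mean of three independent experiments.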

Candida albicans [15] = assay: Antimicrobial activity against antibiotic resistant Candida albicans clinical isolate 08030809 in mouse vaginitis model assessed as decrease in colony count in lavage liquid of vagina at 50 ug administered as intravaginal instillation measured on day 6; format: functional
Candida albicans [16] = assay: Antimicrobial activity against antibiotic resistant Candida albicans clinical isolate 08030809 assessed as clone count at 10 times MIC after 6 hrs by colony counting assay (reference value: 14536 +/- 2467 CFU); format: functional
Candida albicans [17] = assay: Antimicrobial activity against antibiotic resistant Candida albicans clinical isolate 08030809 assessed as clone count at 5 times MIC after 12 hrs by colony counting assay (reference value: 54153 +/- 8769 CFU); format: functional
Candida albicans [18] = assay: Antimicrobial activity against antibiotic resistant Candida albicans clinical isolate 08030809 assessed as clone count at 5 times MIC after 10 mins by colony counting assay (reference value: 102 +/- 11 CFU); format: functional
Candida albicans [19] = assay: Antimicrobial activity against antibiotic resistant Candida albicans clinical isolate 08030809 in mouse vaginitis model assessed as decrease in colony count in lavage liquid of vagina at 20 ug administered as intravaginal instillation measured on day 6; format: functional
Candida albicans [20] = assay: Effect on cell morphology in antibiotic resistant Candida albicans clinical isolate 08030809 assessed as intracellular inclusions at MIC to 2.5 times MIC after 30 mins by scanning electron microscopy; format: functional, organism-based
Procedure, shortened: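 Exponential-phase C. albicans 08030809 was washed in PBS and resuspended in Sabouraud medium. Cells were treated 30 min at 37°C alongside a vehicle control. They were then fixed in 2.5% glutaraldehyde (4°C, 2 h) and 1% osmium tetroxide, dehydrated through graded ethanol, freeze-dried from tert-butanol, gold-coated and imaged by SEM. Images are typical of three experiments.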

Mus musculus [21] = assay: Antiinflammatory activity in antibiotic resistant Candida albicans clinical isolate 08030809 induced mouse vaginitis model assessed as reduction in IL-1beta secretion in vaginal tissue at 20 ug administered as intravaginal instillation measured on day 10 by ELISA; format: functional, Vagina; procedure, shortened: as §1
Candida albicans [22] = assay: Antimicrobial activity against antibiotic resistant Candida albicans clinical isolate 08030102 after 16 hrs by broth dilution method; format: functional; conditions: isolate 08030102, 16 h; procedure, shortened: as §2

Substance: H-VKRWKKWRWKWKKWV-NH2
- Activity (Candida albicans [1]): 0 CFU
- inhibition (Candida albicans [2]): Dose-dependent effect
- inhibition (INH) (Mus musculus [3]): 45%
- MIC (Candida albicans [4]): 4.69 µg/mL
- MIC (Candida albicans [5]): 2.79 µg/mL
- hemolysis at 0.5 h, 320 ug/mL [6]: 3.1%
- Activity (Candida albicans [7]): 0 CFU
- Activity (Candida albicans [8]): 0 CFU
- inhibition (INH) (Mus musculus [9]): 32%
- MIC (Bacillus subtilis): 1.17 µg/mL
- Activity (Candida albicans [10]): 0 CFU
- MIC (Candida albicans [11]): 3.13 µg/mL
- Activity (Candida albicans [12]): 6 CFU
- Activity (Mus musculus [13]): Dose-dependent effect
- MIC (Candida albicans [14]): 2.79 µg/mL
- inhibition (INH) (Candida albicans [15]): 48%
- Activity (Candida albicans [16]): 0 CFU
- Activity (Candida albicans [17]): 0 CFU
- Activity (Candida albicans [18]): 9 CFU
- inhibition (INH) (Candida albicans [19]): 22%
- Activity (Candida albicans [20]): Active
- inhibition (INH) (Mus musculus [21]): 44%
- MIC (Candida albicans [22]): 3.13 µg/mL
